Source: ChEMBL document CHEMBL1132600

Molecular target: T1, Fatty-acid amide hydrolase 1 (Rattus norvegicus) (UniProt P97612)
T1 sequence (whole entry): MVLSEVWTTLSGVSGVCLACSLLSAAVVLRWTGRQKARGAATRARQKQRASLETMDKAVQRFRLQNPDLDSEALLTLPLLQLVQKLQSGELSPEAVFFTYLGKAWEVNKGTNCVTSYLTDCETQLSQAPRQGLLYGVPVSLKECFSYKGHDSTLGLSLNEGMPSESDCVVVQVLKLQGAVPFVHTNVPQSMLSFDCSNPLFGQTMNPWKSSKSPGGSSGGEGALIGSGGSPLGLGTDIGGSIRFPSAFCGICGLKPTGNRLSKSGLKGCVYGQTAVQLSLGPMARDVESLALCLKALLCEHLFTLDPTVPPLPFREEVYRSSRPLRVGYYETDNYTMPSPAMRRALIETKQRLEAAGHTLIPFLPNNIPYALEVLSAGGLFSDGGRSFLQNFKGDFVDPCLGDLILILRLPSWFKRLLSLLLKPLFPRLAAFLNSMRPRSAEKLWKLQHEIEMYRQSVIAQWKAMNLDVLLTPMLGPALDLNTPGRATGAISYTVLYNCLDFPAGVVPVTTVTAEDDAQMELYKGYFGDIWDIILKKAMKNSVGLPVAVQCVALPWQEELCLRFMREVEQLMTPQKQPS
Experiment: Tested for hydrolysis by rat brain microsomal anandamide amidohydrolase (AAH).
Summary of the method: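 Substrate at 100 μM (final) with 150 μg rat brain microsomal protein in 50 mM Tris·HCl, 1 mM EDTA, 0.1% BSA, pH 7.4, 37 °C, 15 min with shaking. Stopped with acetonitrile. Products quantified by RP-HPLC: arachidonic acid at 204 nm, or ethanolamine-type amine by OPA precolumn derivatization at 230 nm. Substrate-free blank subtracted. Four experiments in duplicate.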

Row | Structure (SMILES) | Rate of hydrolysis (nM min-1 mg-1) | Relative rate of hydrolysis [%]
1 | CCCCC/C=C\C/C=C\C/C=C\C/C=C\CCCC(=O)Nc1cccc(O)c1 | 1.98 | 152
2 | CCCCC/C=C\C/C=C\C/C=C\C/C=C\CCCC(=O)NCCF | 1.65 | 127
3 | CCCCC/C=C\C/C=C\C/C=C\C/C=C\CCCC(=O)N(C)CCO | 0 | 0
4 | CCCCC/C=C\C/C=C\C/C=C\C/C=C\CCCC(=O)N[C@@H](C)CO | 0.299 | 
5 | CCCCC/C=C\C/C=C\C/C=C\C/C=C\CCCC(=O)NCCO | 1.3 | 
6 | CCCCCCCCCCCCCCCCCC(=O)NCCO | 0.2 | 15
7 | CCCCCCCC/C=C\CCCCCCCC(=O)N[C@@H](C)CO | 0.47 | 3.6
8 | CCCCC/C=C\C/C=C\C/C=C\C/C=C\CCCC(=O)N[C@@H](C)CC | 0.082 | 6.3
9 | CCCCC/C=C\C/C=C\C/C=C\C/C=C\CCCC(=O)Nc1ccccc1O | 2.51 | 193
10 | CCCCC/C=C\C/C=C\C/C=C\C/C=C\CCCC(=O)Nc1ccc(O)cc1 | 0.208 | 16
11 | CCCCC/C=C\C/C=C\C/C=C\C/C=C\CCCC(=O)NC1CCC(O)CC1 (stereo not drawn) | 0.299 | 2
12 | CCCCC/C=C\C/C=C\CCCCCCCC(=O)N[C@@H](C)CO | 0.27 | 20.5
13 | CCCCC/C=C\C/C=C\C/C=C\C/C=C\CCCC(=O)NC(C)(C)C | 0.022 | 1.8
14 | CCCCC/C=C\C/C=C\C/C=C\C/C=C\CCCC(=O)NC(C)(C)CO | 0.056 | 4.3
15 | CCCCC/C=C\C/C=C\C/C=C\C/C=C\CCCC(N)=O | 2.85 | 219
16 | CCCCC/C=C\C/C=C\C/C=C\C/C=C\CCCC(=O)Nc1ccc(CO)cc1 | 0 | 0
17 | CCCCC/C=C\C/C=C\C/C=C\C/C=C\CCCC(=O)N[C@H](C)CC | 0 | 0
18 | CCCCC/C=C\C/C=C\C/C=C\C/C=C\CCCC(=O)N[C@H](C)CO | 0.03 | 
19 | CCCCC/C=C\C/C=C\C/C=C\C/C=C\CCCC(=O)OC(CO)CO | 3.27 | 251
20 | CCCCC/C=C\C/C=C\C/C=C\C/C=C\CCC(C)(C)C(=O)NCCO | 0.0094 | 0.7
21 | CCCCC/C=C\C/C=C\C/C=C\C/C=C\CCCC(=O)NC[C@@H](C)O | 1.58 | 121
22 | CCCCC/C=C\C/C=C\CCCCCCCC(=O)NCCO | 0.98 | 
23 | CCCCC/C=C\C/C=C\C/C=C\C/C=C\CCCC(=O)NC[C@H](C)O | 0.273 | 21
24 | CCCCC/C=C\C/C=C\C/C=C\C/C=C\CCCC(=O)OCC(O)CO (stereo not drawn) | 3.43 | 264
25 | CCCCC/C=C\C/C=C\C/C=C\C/C=C\CCCC(=O)N(CCO)CCO | 0 | 
26 | CCCCCCCC/C=C\CCCCCCCC(=O)NCCO | 0.79 | 61.1
27 | CCCCC/C=C\C/C=C\C/C=C\C/C=C\CCCC(=O)NCC(C)C | 0.025 | 2

System: not listed separately
Experiment: Ratio of Vmax value and Km value of the compound.
Summary of the method: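 Sprague–Dawley rat brain microsomes (105000g pellet) at 0.3 mg/mL protein, 37 °C, pH 7.4, BSA as carrier. Varied substrate concentrations, sampled at least four times within the linear initial range. Arachidonic acid formed measured by RP-HPLC (UV 204 nm, calibration curve). Initial velocity vs substrate concentration fitted to Michaelis–Menten.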

Row | Structure (SMILES) | Vmax / Km (ml min-1 kg-1) | Vmax / Km (ml min-1 mg-1)
28 | CCCCC/C=C\C/C=C\C/C=C\C/C=C\CCCC(=O)N[C@@H](C)CO | 0.049 | 
29 | CCCCC/C=C\C/C=C\C/C=C\C/C=C\CCCC(=O)Nc1ccccc1O | 0.43 | 
30 | CCCCC/C=C\C/C=C\C/C=C\C/C=C\CCCC(N)=O |  | 1.24
31 | CCCCC/C=C\C/C=C\C/C=C\C/C=C\CCCC(=O)N[C@H](C)CO | 0.011 | 
